Experimental data published in ChEMBL document CHEMBL5724801, “EUbOPEN Chemogenomics Library - Multiplex” (2024).
Several values for one entry are separate records, joined by “and”; a condition that tells them apart may be missing. Identical values can stand only once. Non-standard residues stand in square brackets, D forms with d. Residues, ends and D or L forms follow the SMILES beside them.

Tested on: U2OS
Test: Multiplex assay against U2OS
Format: toxicity, cell-based
Conditions: human
How it was run: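 At seeding, live cells were stained with Hoechst33342, BioTracker Green Microtubule Cytoskeleton Dye, MitoTracker Red and Annexin V Alexa Fluor 680. After compound addition they were imaged on a CQ1 microscope at 37°C and 5% CO2, and CellPathfinder machine-learning gating sorted them into Hoechst high-intensity objects or normal cells, with normal cells further split into healthy, pyknosed or fragmented nuclei and pyknosed cells into mitotic or apoptotic. Tubulin, mitochondrial-mass and membrane-permeability phenotypes are given as per cents of cells with healthy nuclei.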

[1] = 12 h, 1 µM, compound concentration 1 uM
[2] = 12 h, 10 µM, compound concentration 10 uM
[3] = 24 h, 1 µM, compound concentration 1 uM
[4] = 24 h, 10 µM, compound concentration 10 uM
[5] = 48 h, 1 µM, compound concentration 1 uM
[6] = 48 h, 10 µM, compound concentration 10 uM

CC(C)C[C@@H]1NC(=O)[C@@H](C(C)C)NC(=O)[C@@H]2CCCN2C(=O)[C@@H](CC(=O)O)NC(=O)[C@@H](Cc2c[nH]c3ccccc23)NC1=O [BQ-123] (cyclo(L[dW][dD]P[dV]))
Population Apoptotic (%) [1]: 77% and 83% | Population Fragmented Nuclei (%) [1]: 20% and 19% | Population Healthy Nuclei (%) [1]: 69% and 75% | Population Hoechst High Intensity Objects (%) [1]: 0% and 2% | Population Membrane Permeable-Phenotype (%) [1]: 1% and 2% | Population Mitochondria Different-Phenotype (%) [1]: 1% and 0% | Population Mitotic Cells (%) [1]: 22% and 16% | Population Normal (%) [1]: 99% and 97% | Population Pyknosed Nuclei (%) [1]: 9% and 5% | Population Tubulin-Different-Phenotype (%) [1]: 0% and 8% | Total Cell Count [1]: 228 and 118 | Population Apoptotic (%) [2]: 78% and 75% | Population Fragmented Nuclei (%) [2]: 29% and 25% | Population Healthy Nuclei (%) [2]: 65% and 70% | Population Hoechst High Intensity Objects (%) [2]: 2% | Population Membrane Permeable-Phenotype (%) [2]: 8% and 7% | Population Mitochondria Different-Phenotype (%) [2]: 1% and 4% | Population Mitotic Cells (%) [2]: 21% and 25% | Population Normal (%) [2]: 97% | Population Pyknosed Nuclei (%) [2]: 4% | Population Tubulin-Different-Phenotype (%) [2]: 3% and 2% | Total Cell Count [2]: 294 and 99 | Population Apoptotic (%) [3]: 69% and 85% | Population Fragmented Nuclei (%) [3]: 16% and 11% | Population Healthy Nuclei (%) [3]: 75% and 77% | Population Hoechst High Intensity Objects (%) [3]: 0% | Population Membrane Permeable-Phenotype (%) [3]: 2% and 6% | Population Mitochondria Different-Phenotype (%) [3]: 1% and 0% | Population Mitotic Cells (%) [3]: 30% and 14% | Population Normal (%) [3]: 99% | Population Pyknosed Nuclei (%) [3]: 8% and 10% | Population Tubulin-Different-Phenotype (%) [3]: 1% and 3% | Total Cell Count [3]: 279 and 137 | Population Apoptotic (%) [4]: 92% and 100% | Population Fragmented Nuclei (%) [4]: 24% | Population Healthy Nuclei (%) [4]: 67% and 74% | Population Hoechst High Intensity Objects (%) [4]: 2% and 0% | Population Membrane Permeable-Phenotype (%) [4]: 8% and 6% | Population Mitochondria Different-Phenotype (%) [4]: 2% and 8% | Population Mitotic Cells (%) [4]: 8% and 0% | Population Normal (%) [4]: 97% and 99% | Population Pyknosed Nuclei (%) [4]: 7% and 1% | Population Tubulin-Different-Phenotype (%) [4]: 4% | Total Cell Count [4]: 338 and 113 | Population Apoptotic (%) [5]: 77% and 100% | Population Fragmented Nuclei (%) [5]: 14% and 18% | Population Healthy Nuclei (%) [5]: 79% and 70% | Population Hoechst High Intensity Objects (%) [5]: 1% | Population Membrane Permeable-Phenotype (%) [5]: 3% | Population Mitochondria Different-Phenotype (%) [5]: 1% and 3% | Population Mitotic Cells (%) [5]: 22% and 0% | Population Normal (%) [5]: 98% | Population Pyknosed Nuclei (%) [5]: 5% and 10% | Population Tubulin-Different-Phenotype (%) [5]: 3% and 2% | Total Cell Count [5]: 407 and 226 | Population Apoptotic (%) [6]: 94% and 81% | Population Fragmented Nuclei (%) [6]: 19% and 20% | Population Healthy Nuclei (%) [6]: 70% and 66% | Population Hoechst High Intensity Objects (%) [6]: 1% | Population Membrane Permeable-Phenotype (%) [6]: 5% | Population Mitochondria Different-Phenotype (%) [6]: 2% and 6% | Population Normal (%) [6]: 98% | Population Pyknosed Nuclei (%) [6]: 9% and 12% | Population Tubulin-Different-Phenotype (%) [6]: 3% and 2%

Cc1cc(-c2ccc3c(c2)CC[C@H]3N2CC3(CCN(C(=O)Cc4cn5cc(C)sc5n4)CC3)C2)ncn1 [PF-5190457]
Population Apoptotic (%) [1]: 82% and 63% | Population Fragmented Nuclei (%) [1]: 24% and 21% | Population Healthy Nuclei (%) [1]: 65% and 66% | Population Hoechst High Intensity Objects (%) [1]: 1% and 0% | Population Membrane Permeable-Phenotype (%) [1]: 7% and 4% | Population Mitochondria Different-Phenotype (%) [1]: 3% | Population Mitotic Cells (%) [1]: 17% and 36% | Population Normal (%) [1]: 98% and 100% | Population Pyknosed Nuclei (%) [1]: 9% and 11% | Population Tubulin-Different-Phenotype (%) [1]: 4% and 3% | Total Cell Count [1]: 239 and 93 | Population Apoptotic (%) [2]: 61% and 71% | Population Fragmented Nuclei (%) [2]: 18% and 14% | Population Healthy Nuclei (%) [2]: 66% and 74% | Population Hoechst High Intensity Objects (%) [2]: 2% and 1% | Population Membrane Permeable-Phenotype (%) [2]: 7% and 8% | Population Mitochondria Different-Phenotype (%) [2]: 5% and 10% | Population Mitotic Cells (%) [2]: 38% and 28% | Population Normal (%) [2]: 97% and 98% | Population Pyknosed Nuclei (%) [2]: 14% and 11% | Population Tubulin-Different-Phenotype (%) [2]: 5% and 6% | Total Cell Count [2]: 238 and 126 | Population Apoptotic (%) [3]: 69% and 33% | Population Fragmented Nuclei (%) [3]: 25% and 21% | Population Healthy Nuclei (%) [3]: 66% and 76% | Population Hoechst High Intensity Objects (%) [3]: 1% and 0% | Population Membrane Permeable-Phenotype (%) [3]: 8% and 6% | Population Mitochondria Different-Phenotype (%) [3]: 3% and 1% | Population Mitotic Cells (%) [3]: 30% and 66% | Population Normal (%) [3]: 98% and 99% | Population Pyknosed Nuclei (%) [3]: 8% and 2% | Population Tubulin-Different-Phenotype (%) [3]: 5% and 2% | Total Cell Count [3]: 282 and 126 | Population Apoptotic (%) [4]: 67% and 84% | Population Fragmented Nuclei (%) [4]: 18% | Population Healthy Nuclei (%) [4]: 72% and 69% | Population Hoechst High Intensity Objects (%) [4]: 2% and 1% | Population Membrane Permeable-Phenotype (%) [4]: 3% and 11% | Population Mitochondria Different-Phenotype (%) [4]: 0% and 8% | Population Mitotic Cells (%) [4]: 32% and 15% | Population Normal (%) [4]: 97% and 98% | Population Pyknosed Nuclei (%) [4]: 9% and 12% | Population Tubulin-Different-Phenotype (%) [4]: 1% and 4% | Total Cell Count [4]: 295 and 154 | Population Apoptotic (%) [5]: 84% and 66% | Population Fragmented Nuclei (%) [5]: 20% and 16% | Population Healthy Nuclei (%) [5]: 71% and 78% | Population Hoechst High Intensity Objects (%) [5]: 0% and 2% | Population Membrane Permeable-Phenotype (%) [5]: 7% and 4% | Population Mitochondria Different-Phenotype (%) [5]: 4% and 2% | Population Mitotic Cells (%) [5]: 15% and 33% | Population Normal (%) [5]: 99% and 97% | Population Pyknosed Nuclei (%) [5]: 8% and 5% | Population Tubulin-Different-Phenotype (%) [5]: 4% and 2% | Total Cell Count [5]: 402 and 184 | Population Apoptotic (%) [6]: 74% and 76% | Population Fragmented Nuclei (%) [6]: 16% and 18% | Population Healthy Nuclei (%) [6]: 71% | Population Hoechst High Intensity Objects (%) [6]: 3% | Population Membrane Permeable-Phenotype (%) [6]: 5% and 11% | Population Mitochondria Different-Phenotype (%) [6]: 2% and 6% | Population Mitotic Cells (%) [6]: 25% and 23% | Population Normal (%) [6]: 96% | Population Pyknosed Nuclei (%) [6]: 12% and 10% | Population Tubulin-Different-Phenotype (%) [6]: 3% and 4% | Total Cell Count [6]: 389 and 217
